Test [1] concerns A-375. Briefly: Cytotoxicity against human A375 cells assessed as reduction in cell growth at 100 uM incubated for 72 hrs by MTT assay relative to control. Type of test: functional. As to conditions: A-375, 72 h, read-out: GI. The method in brief:
(§1)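 Cells grown in DMEM with 10% FBS and penicillin-streptomycin at 37 °C, 5% CO2, seeded at 3000 cells/well and attached overnight. Screening series given at 1, 3, 10, 100 μM; follow-up agent at 100 nM–3 μM; both 72 h, with 0.1% DMSO vehicle. MTT (5 mg/mL stock) added for 3 h at 37 °C, formazan dissolved in DMSO, absorbance read at 570 nm. Viability expressed as % of DMSO-treated wells from replicates.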

Test [2] deals with A-375. Kind of test: Cytotoxicity against human A375 cells assessed as reduction in cell growth at 1 uM incubated for 72 hrs by MTT assay relative to control. Type of test: functional. The settings on record: A-375, 72 h, read-out: GI. A digest of the protocol: as §1
Test [3] has as its system A-375. Kind of test: Cytotoxicity against human A375 cells assessed as reduction in cell growth incubated for 72 hrs by MTT assay. Type of test: functional, cell-based. As to conditions: A-375, 72 h. The method in brief: as §1
For test [4], the system named is A-431. Briefly: Cytotoxicity against human A431 cells assessed as reduction in cell growth at 100 uM incubated for 72 hrs by MTT assay relative to control. Type of test: functional. The settings on record: A-431, 72 h, read-out: GI. The method in brief:
as §1

Test [5] relates to A-431. Briefly: Cytotoxicity against human A431 cells assessed as reduction in cell growth at 1 uM incubated for 72 hrs by MTT assay relative to control. Type of test: functional. The settings on record: A-431, 72 h, read-out: GI. The method in brief:
as §1

Test [6] has as its system A-375. Briefly: Cytotoxicity against human A375 cells assessed as reduction in cell growth at 10 uM incubated for 72 hrs by MTT assay relative to control. Type of test: functional. As to conditions: A-375, 72 h, read-out: GI. A digest of the protocol: as §1
Test [7] deals with MCF7. Kind of test: Cytotoxicity against human MCF7 cells assessed as reduction in cell growth at 3 uM incubated for 72 hrs by MTT assay relative to control. Type of test: functional. The settings on record: MCF7, 72 h, read-out: GI. A digest of the protocol: as §1
In test [8] the test system is MCF7. Briefly: Cytotoxicity against human MCF7 cells assessed as reduction in cell growth at 10 uM incubated for 72 hrs by MTT assay relative to control. Type of test: functional. The settings on record: MCF7, 72 h, read-out: GI. The method in brief:
as §1

The test system of test [9] is MCF7. Briefly: Cytotoxicity against human MCF7 cells assessed as reduction in cell growth at 30 uM incubated for 72 hrs by MTT assay relative to control. As to conditions: MCF7, 72 h, read-out: GI. Type of test: functional.
Test [10] relates to A-431. Kind of test: Cytotoxicity against human A431 cells assessed as reduction in cell growth at 3 uM incubated for 72 hrs by MTT assay relative to control. Type of test: functional. The settings on record: A-431, 72 h, read-out: GI. The method in brief: as §1
Test [11] deals with HeLa. Kind of test: Cytotoxicity against human HeLa cells assessed as reduction in cell growth incubated for 72 hrs by MTT assay. Type of test: functional, cell-based. The method in brief: as §1
Test [12] deals with HeLa. Briefly: Cytotoxicity against human HeLa cells assessed as reduction in cell growth at 1 uM incubated for 72 hrs by MTT assay relative to control. Type of test: functional. As to conditions: read-out: GI. The method in brief:
as §1

The subject of test [13] is A-431. Kind of test: Cytotoxicity against human A431 cells assessed as reduction in cell growth at 10 uM incubated for 72 hrs by MTT assay relative to control. As to conditions: A-431, 72 h, read-out: GI. Type of test: functional. A digest of the protocol: as §1
The test system of test [14] is MCF7. Briefly: Cytotoxicity against human MCF7 cells assessed as reduction in cell growth at 100 uM incubated for 72 hrs by MTT assay relative to control. Type of test: functional. As to conditions: MCF7, 72 h, read-out: GI. A digest of the protocol: as §1
Test [15] has as its system A-431. Kind of test: Cytotoxicity against human A431 cells assessed as reduction in cell growth incubated for 72 hrs by MTT assay. Type of test: functional, cell-based. As to conditions: A-431, 72 h. The method in brief: as §1
Test [16] deals with HeLa. Briefly: Cytotoxicity against human HeLa cells assessed as reduction in cell growth at 100 uM incubated for 72 hrs by MTT assay relative to control. Type of test: functional. The settings on record: read-out: GI. The method in brief:
as §1

The test system of test [17] is A-375. Kind of test: Cytotoxicity against human A375 cells assessed as reduction in cell growth at 30 uM incubated for 72 hrs by MTT assay relative to control. As to conditions: A-375, 72 h, read-out: GI. Type of test: functional.
The subject of test [18] is HeLa. Kind of test: Cytotoxicity against human HeLa cells assessed as reduction in cell growth at 3 uM incubated for 72 hrs by MTT assay relative to control. Type of test: functional. The settings on record: read-out: GI. A digest of the protocol:
as §1

In test [19] the test system is HeLa. Kind of test: Cytotoxicity against human HeLa cells assessed as reduction in cell growth at 10 uM incubated for 72 hrs by MTT assay relative to control. Type of test: functional. As to conditions: read-out: GI. The method in brief:
as §1

Test [20] deals with MCF7. Kind of test: Cytotoxicity against human MCF7 cells assessed as reduction in cell growth at 1 uM incubated for 72 hrs by MTT assay relative to control. Type of test: functional. As to conditions: MCF7, 72 h, read-out: GI. A digest of the protocol:
as §1

Test [21] has as its system A-375. Briefly: Cytotoxicity against human A375 cells assessed as reduction in cell growth at 3 uM incubated for 72 hrs by MTT assay relative to control. Type of test: functional. The settings on record: A-375, 72 h, read-out: GI. A digest of the protocol: as §1
In test [22] the test system is HeLa. Briefly: Cytotoxicity against human HeLa cells assessed as reduction in cell growth at 30 uM incubated for 72 hrs by MTT assay relative to control. The settings on record: read-out: GI. Type of test: functional.
For test [23], the system named is A-431. Kind of test: Cytotoxicity against human A431 cells assessed as reduction in cell growth at 30 uM incubated for 72 hrs by MTT assay relative to control. Type of test: functional. The settings on record: A-431, 72 h, read-out: GI.
In test [24] the test system is MCF7. Kind of test: Cytotoxicity against human MCF7 cells assessed as reduction in cell growth incubated for 72 hrs by MTT assay. Type of test: functional, cell-based. The settings on record: MCF7, 72 h. A digest of the protocol: as §1

Each structure is given as a SMILES string.

Turning to `Cc1ccnc(/C(N)=N/NC(=S)N2CCCC2)c1`, the inhibition of growth at 100 µM with A-375 [1] was 88.8%; in the test with A-431 [4], 86.9%; in the test on MCF7 [14], 87.7%; in the test on HeLa [16], 88.1%. Moreover, the inhibition of growth at 1 µM with A-375 [2] stood at 69%; with A-431 [5] it was 58.5%; in the test on HeLa [12], 25.9%; in the test with MCF7 [20], 49%. Further, the IC50 in the test with A-375 [3] stood at 0.72 µM; with HeLa [11], 1.9 µM; with A-431 [15], 0.9 µM; with MCF7 [24], 1.2 µM. The inhibition of growth at 10 µM in the test with A-375 [6] is 86%; with MCF7 [8], 63.6%; in the test with A-431 [13], 71.2%; in the test with HeLa [19], 67%. Also, the inhibition of growth at 3 µM amounted to 57.7% with MCF7 [7], 63% in the test on A-431 [10], 52.1% with HeLa [18] and 80% in the test on A-375 [21]. The inhibition of growth at 30 µM amounted to 82.2% in the test with MCF7 [9], 87.9% in the test with A-375 [17], 86.4% in the test on HeLa [22] and 84.2% in the test with A-431 [23].

On to `N/C(=N\NC(=S)N1CCCC1)c1ccccn1`, for which the inhibition of growth at 100 µM in the test on A-375 [1] worked out at 87.8%; with A-431 [4], 83.8%; in the test on MCF7 [14], 74.9%; in the test on HeLa [16] it was 89.1%. Also, the inhibition of growth at 1 µM was determined as 65.7% with A-375 [2], 39.8% in the test with A-431 [5], 24.7% with HeLa [12] and 45.9% in the test with MCF7 [20]. The half-inhibitory concentration (IC50) came out at 0.6 µM in the test with A-375 [3], 6.2 µM in the test on HeLa [11], 1.7 µM with A-431 [15] and 3.6 µM in the test with MCF7 [24]. The inhibition of growth at 10 µM in the test on A-375 [6] came to 83.9%; in the test with MCF7 [8], 51.7%; in the test on A-431 [13], 77.2%; with HeLa [19] it was 63.5%. The inhibition of growth at 3 µM with MCF7 [7] was 49.8%; with A-431 [10], 70.9%; in the test with HeLa [18] it was 38.5%; with A-375 [21], 80%. For the same compound, the inhibition of growth at 30 µM in the test on MCF7 [9] came to 54.6%; in the test with A-375 [17], 86%; with HeLa [22], 84.5%; in the test on A-431 [23] it was 85.2%.

`Cc1cccc(/C(N)=N/NC(=S)N2CCOCC2)n1`: the inhibition of growth at 100 µM in the test with A-375 [1] is 83.8%; in the test with A-431 [4], 84.8%; in the test with MCF7 [14] it was 74.7%; in the test on HeLa [16], 82.4%. In addition, the inhibition of growth at 1 µM was found to be 30.2% in the test with A-375 [2], 47.2% with A-431 [5], 25.7% in the test with HeLa [12] and 11.7% in the test with MCF7 [20]. Further, the IC50 worked out at 14 µM in the test with A-375 [3], 2.2 µM in the test with HeLa [11], 4.3 µM with A-431 [15] and 21.5 µM in the test on MCF7 [24]. Also, the inhibition of growth at 10 µM with A-375 [6] was 43.6%; with MCF7 [8] it was 39.1%; in the test with A-431 [13], 68.1%; with HeLa [19], 85.4%. Also, the inhibition of growth at 3 µM is 21.6% in the test on MCF7 [7], 45.8% in the test with A-431 [10], 65.7% in the test with HeLa [18] and 34.7% with A-375 [21]. Further, the inhibition of growth at 30 µM amounted to 57.8% in the test with MCF7 [9], 74.3% in the test on A-375 [17], 86.9% in the test on HeLa [22] and 80% in the test with A-431 [23].

The record behind these values is ChEMBL document CHEMBL4387724, “2-Pyridineformamide N(4)-ring incorporated thiosemicarbazones inhibit MCF-7 cells by inhibiting JNK pathway” (Bioorg Med Chem Lett, 2019).
